Results from different studies.
CDK4: Cyclin-dependent kinase 4 (CDK4, Homo sapiens, UniProt P11802)

Clc1cccc(-c2c[nH]c3nccc(N4CCOCC4)c23)c1 — ΔTm (Serine/threonine-protein kinase 3 (STK3, Homo sapiens, UniProt Q13188); thermal stability, DSF): > 7.4 °C
CCOC(=O)[C@H]1Cc2c(cc([N+](=O)[O-])cc2[N+](=O)[O-])[C@H](O)[C@]12C(=O)Nc1c(F)cccc12 — inhibition (CDK4; cell-free assay, inhibitor, TR-FRET; 1 µM): 32.6%
COC(=O)[C@H](CCCNC(=N)N)NC(=O)c1ccccc1 — Km (Protein-arginine deiminase type-3 (PADI3, Homo sapiens, UniProt Q9ULW8); enzyme activity, substrate): 10.8 mM
Nc1ncc(-c2nc(N3CCOCC3)nc(N3CCOCC3)n2)c(C(F)F)n1 — remaining binding (Fibroblast growth factor receptor 3 (FGFR3, Homo sapiens, UniProt P22607, G697C); cell-free assay, competition with immobilised ligand; 10 µM): 83%
CCOC(=O)[C@H]1Cc2c(cc([N+](=O)[O-])cc2[N+](=O)[O-])[C@@H](O)[C@@]12C(=O)Nc1ccc([N+](=O)[O-])cc12 — inhibition (CDK4; cell-free assay, inhibitor, TR-FRET; 1 µM): 42.8%
C#Cc1n[nH]c2c(-c3cn([C@@H](C)c4ccccn4)c(=O)[nH]c3=O)cc(F)cc12 — inhibition (Tyrosine-protein kinase Fes/Fps (FES, Homo sapiens, UniProt P07332); enzyme activity, inhibitor; 0.1 µM): 10%
COc1ncccc1-c1cnn2ccc(N3CCN(C(=O)OC(C)C)CC3)nc12 — remaining binding (Myosin-IIIb (MYO3B, Homo sapiens, UniProt Q8WXR4); binding, competition with immobilised ligand; 1 µM): 100%
CCOC(=O)[C@H]1Cc2c(cc([N+](=O)[O-])cc2[N+](=O)[O-])[C@H](O)[C@]12C(=O)Nc1ccc(F)cc12 — inhibition (CDK4; cell-free assay, inhibitor, TR-FRET; 1 µM): 32.6%
Cc1nn(C)cc1-c1nc2c(N3CCN(Cc4ccc(Cl)cc4)CC3)c(Cl)cnc2[nH]1 — remaining binding (Serine/threonine-protein kinase MRCK beta (CDC42BPB, Homo sapiens, UniProt Q9Y5S2); binding, competition with immobilised ligand; 1 µM): 55%
COCCCOc1cc(C[C@@H](C[C@H](N)[C@@H](O)C[C@H](C(=O)NCC(C)(C)C(N)=O)C(C)C)C(C)C)ccc1OC — inhibition (Renin (REN, Homo sapiens, UniProt P00797); enzyme activity, inhibitor; 10 nM): 70%
